Measurements from ChEMBL document CHEMBL1155278, “3,4-Diaryl-isoxazoles and -imidazoles as potent dual inhibitors of p38alpha mitogen activated protein kinase and casein kinase 1delta” (J Med Chem, 2009).

Assays:
[1] = biological target: Serine/threonine-protein kinase pim-1 (Homo sapiens) (UniProt P11309); experiment: Inhibition of PIM1 assessed as residual activity at 10 uM by Cherenkov counting relative to control in presence of 20 uM ATP
[2] = biological target: Ribosomal protein S6 kinase alpha-1 (Homo sapiens) (UniProt Q15418); experiment: Inhibition of RSK1 assessed as residual activity at 10 uM by Cherenkov counting relative to control
Method in brief: (§1)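 Single-concentration profiling at 10 μM in a 78-kinase panel. Kinase activity is expressed as a percentage of control assays run without compound.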

[3] = biological target: Serine/threonine-protein kinase PAK 4 (Homo sapiens) (UniProt O96013); experiment: Inhibition of PAK4 assessed as residual activity at 10 uM by Cherenkov counting relative to control in presence of 5 uM ATP
[4] = biological target: Aurora kinase C (Homo sapiens) (UniProt Q9UQB9); experiment: Inhibition of Aurora C assessed as residual activity at 10 uM by Cherenkov counting relative to control
Method in brief: (§2)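 Single-point profiling at 10 µM in a panel of 78 protein kinases. Kinase activity is expressed as a percentage relative to control assays without compound.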

[5] = biological target: MAP kinase-interacting serine/threonine-protein kinase 1 (Homo sapiens) (UniProt Q9BUB5); experiment: Inhibition of MNK1 assessed as residual activity at 10 uM by Cherenkov counting relative to control in presence of 50 uM ATP
[6] = biological target: Tyrosine-protein kinase Lck (Homo sapiens) (UniProt P06239); experiment: Inhibition of Lck assessed as residual activity at 10 uM by Cherenkov counting relative to control in presence of 50 uM ATP
[7] = biological target: T1, Serine/threonine-protein kinase D1 (Homo sapiens) (UniProt Q15139); experiment: Inhibition of PKD1 assessed as residual activity at 10 uM by Cherenkov counting relative to control in presence of 50 uM ATP; method in brief: as §1
T1 sequence (whole entry): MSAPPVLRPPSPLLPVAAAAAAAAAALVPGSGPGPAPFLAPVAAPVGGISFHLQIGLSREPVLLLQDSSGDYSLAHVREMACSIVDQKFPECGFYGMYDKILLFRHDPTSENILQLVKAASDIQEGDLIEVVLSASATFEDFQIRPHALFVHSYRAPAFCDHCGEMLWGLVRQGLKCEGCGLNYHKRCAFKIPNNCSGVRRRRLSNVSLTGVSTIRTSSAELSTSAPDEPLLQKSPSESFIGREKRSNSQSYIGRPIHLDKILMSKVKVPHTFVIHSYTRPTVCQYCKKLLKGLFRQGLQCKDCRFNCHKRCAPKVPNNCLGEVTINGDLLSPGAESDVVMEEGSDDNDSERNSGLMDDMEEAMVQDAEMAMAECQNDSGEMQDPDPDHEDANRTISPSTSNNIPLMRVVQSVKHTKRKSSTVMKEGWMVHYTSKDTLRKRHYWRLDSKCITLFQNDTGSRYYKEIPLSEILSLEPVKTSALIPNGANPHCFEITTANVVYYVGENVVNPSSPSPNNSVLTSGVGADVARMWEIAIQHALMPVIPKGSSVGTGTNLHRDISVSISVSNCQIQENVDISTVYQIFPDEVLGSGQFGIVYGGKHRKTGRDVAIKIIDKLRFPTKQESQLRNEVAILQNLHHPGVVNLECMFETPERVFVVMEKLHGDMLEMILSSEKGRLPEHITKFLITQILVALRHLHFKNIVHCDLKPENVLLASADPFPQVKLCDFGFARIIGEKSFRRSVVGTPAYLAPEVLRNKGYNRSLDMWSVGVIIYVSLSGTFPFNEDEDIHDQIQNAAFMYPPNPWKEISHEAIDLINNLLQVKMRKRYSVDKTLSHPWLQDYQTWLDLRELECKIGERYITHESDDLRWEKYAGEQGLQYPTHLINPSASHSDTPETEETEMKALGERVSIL

[8] = biological target: T2, Serine/threonine-protein kinase Chk1 (Homo sapiens) (UniProt O14757); experiment: Inhibition of CHK1 assessed as residual activity at 10 uM by Cherenkov counting relative to control in presence of 20 uM ATP; method in brief: as §2
T2 sequence (whole entry): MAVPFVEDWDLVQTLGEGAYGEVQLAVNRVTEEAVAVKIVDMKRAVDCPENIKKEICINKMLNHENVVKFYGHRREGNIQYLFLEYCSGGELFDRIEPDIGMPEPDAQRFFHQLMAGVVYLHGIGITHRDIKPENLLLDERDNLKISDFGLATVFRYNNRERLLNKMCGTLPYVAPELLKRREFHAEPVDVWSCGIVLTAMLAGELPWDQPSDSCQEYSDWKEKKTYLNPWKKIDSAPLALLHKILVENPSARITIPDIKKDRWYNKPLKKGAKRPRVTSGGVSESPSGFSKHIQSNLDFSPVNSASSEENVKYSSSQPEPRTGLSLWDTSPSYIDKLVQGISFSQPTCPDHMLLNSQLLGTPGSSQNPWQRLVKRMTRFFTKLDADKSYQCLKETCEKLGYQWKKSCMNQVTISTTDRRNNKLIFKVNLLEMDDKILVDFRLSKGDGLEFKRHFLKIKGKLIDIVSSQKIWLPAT

[9] = biological target: Tyrosine-protein kinase CSK (Homo sapiens) (UniProt P41240); experiment: Inhibition of CSK assessed as residual activity at 0.1 uM by Cherenkov counting relative to control in presence of 20 uM ATP
Method in brief: (§3)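 Single-concentration screen at 0.1 µM across a panel of 76 protein kinases. Each kinase was run at an ATP concentration approximating its ATP Km. Results are % mean residual activity versus control assays without compound (n = 3 ± SD).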

[10] = biological target: Mitogen-activated protein kinase 8 (Homo sapiens) (UniProt P45983); experiment: Inhibition of JNK1 assessed as residual activity at 0.1 uM by Cherenkov counting relative to control in presence of 20 uM ATP
Method in brief: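 Single-concentration selectivity screen at 0.1 μM against a panel of 76 protein kinases. Each kinase was run at an ATP level approximating its Km for ATP. Output is mean residual activity as % of the control assay without compound, n = 3 ± SD.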

[11] = biological target: Glycogen synthase kinase-3 beta (Homo sapiens) (UniProt P49841); experiment: Inhibition of GSK3-beta assessed as residual activity at 0.1 uM by Cherenkov counting relative to control in presence of 5 uM ATP; method in brief: as §3
[12] = biological target: Fibroblast growth factor receptor 1 (Homo sapiens) (UniProt P11362); experiment: Inhibition of FGFR1 assessed as residual activity at 0.1 uM by Cherenkov counting relative to control in presence of 20 uM ATP; method in brief: as §3
[13] = Inhibition of CK2 assessed as residual activity at 0.1 uM by Cherenkov counting relative to control in presence of 5 uM ATP; method in brief: as §3
[14] = biological target: Casein kinase I isoform epsilon (Homo sapiens, UniProt P49674); experiment: Inhibition of recombinant CK1epsilon by Cherenkov counting in presence of 20 uM ATP
[15] = biological target: Insulin-like growth factor 1 receptor (Homo sapiens) (UniProt P08069); experiment: Inhibition of IGF1R assessed as residual activity at 0.1 uM by Cherenkov counting relative to control in presence of 5 uM ATP; method in brief: as §3
Chain of Insulin-like growth factor 1 receptor (Homo sapiens) (P08069 31-736 limits assumed): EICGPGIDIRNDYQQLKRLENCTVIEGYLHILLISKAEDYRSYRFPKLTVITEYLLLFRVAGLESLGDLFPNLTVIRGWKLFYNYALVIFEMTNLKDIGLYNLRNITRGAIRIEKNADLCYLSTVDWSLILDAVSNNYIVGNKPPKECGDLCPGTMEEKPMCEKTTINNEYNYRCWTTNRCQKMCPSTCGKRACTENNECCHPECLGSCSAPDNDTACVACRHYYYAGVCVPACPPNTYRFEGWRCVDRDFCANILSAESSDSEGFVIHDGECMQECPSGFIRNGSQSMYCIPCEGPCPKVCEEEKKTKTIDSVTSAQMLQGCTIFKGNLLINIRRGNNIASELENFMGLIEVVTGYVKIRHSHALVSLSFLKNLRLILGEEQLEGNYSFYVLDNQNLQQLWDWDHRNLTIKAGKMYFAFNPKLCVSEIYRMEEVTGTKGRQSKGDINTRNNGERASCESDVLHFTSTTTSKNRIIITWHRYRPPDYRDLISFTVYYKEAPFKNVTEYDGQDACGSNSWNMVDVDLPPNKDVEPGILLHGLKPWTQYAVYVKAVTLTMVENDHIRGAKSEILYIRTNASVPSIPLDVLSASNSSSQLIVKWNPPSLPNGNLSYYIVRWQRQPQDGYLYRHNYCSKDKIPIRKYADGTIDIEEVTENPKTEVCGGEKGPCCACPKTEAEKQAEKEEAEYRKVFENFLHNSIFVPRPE
Chain of Insulin-like growth factor 1 receptor (Homo sapiens) (P08069 741-1367 limits assumed): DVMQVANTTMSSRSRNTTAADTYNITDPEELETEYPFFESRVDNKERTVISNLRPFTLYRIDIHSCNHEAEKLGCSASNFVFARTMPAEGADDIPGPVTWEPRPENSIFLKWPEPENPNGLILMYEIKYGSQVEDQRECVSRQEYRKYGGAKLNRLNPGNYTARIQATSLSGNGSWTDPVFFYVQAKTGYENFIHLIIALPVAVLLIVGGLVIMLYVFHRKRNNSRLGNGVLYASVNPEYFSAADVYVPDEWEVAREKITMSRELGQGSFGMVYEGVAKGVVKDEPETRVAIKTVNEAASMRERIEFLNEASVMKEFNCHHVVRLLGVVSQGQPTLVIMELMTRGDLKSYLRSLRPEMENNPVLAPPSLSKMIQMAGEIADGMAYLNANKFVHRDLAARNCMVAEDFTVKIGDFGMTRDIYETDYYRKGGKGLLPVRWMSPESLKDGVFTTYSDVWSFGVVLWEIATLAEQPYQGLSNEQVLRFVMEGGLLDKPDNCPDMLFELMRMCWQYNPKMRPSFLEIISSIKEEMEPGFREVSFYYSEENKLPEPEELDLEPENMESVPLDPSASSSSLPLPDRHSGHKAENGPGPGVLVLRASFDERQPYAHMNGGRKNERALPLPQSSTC

Chain of Aurora kinase C (Homo sapiens) (Q9UQB9 whole entry): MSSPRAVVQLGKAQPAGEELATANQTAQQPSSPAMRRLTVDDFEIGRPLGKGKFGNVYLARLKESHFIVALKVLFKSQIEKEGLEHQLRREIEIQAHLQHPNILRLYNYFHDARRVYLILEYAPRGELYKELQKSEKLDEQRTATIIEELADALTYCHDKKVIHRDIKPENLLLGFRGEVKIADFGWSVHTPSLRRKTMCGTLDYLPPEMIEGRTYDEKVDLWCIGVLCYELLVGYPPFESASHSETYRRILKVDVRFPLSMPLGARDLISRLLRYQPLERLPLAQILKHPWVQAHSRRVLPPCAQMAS
Chain of Fibroblast growth factor receptor 1 (Homo sapiens) (P11362 22-822 limits assumed): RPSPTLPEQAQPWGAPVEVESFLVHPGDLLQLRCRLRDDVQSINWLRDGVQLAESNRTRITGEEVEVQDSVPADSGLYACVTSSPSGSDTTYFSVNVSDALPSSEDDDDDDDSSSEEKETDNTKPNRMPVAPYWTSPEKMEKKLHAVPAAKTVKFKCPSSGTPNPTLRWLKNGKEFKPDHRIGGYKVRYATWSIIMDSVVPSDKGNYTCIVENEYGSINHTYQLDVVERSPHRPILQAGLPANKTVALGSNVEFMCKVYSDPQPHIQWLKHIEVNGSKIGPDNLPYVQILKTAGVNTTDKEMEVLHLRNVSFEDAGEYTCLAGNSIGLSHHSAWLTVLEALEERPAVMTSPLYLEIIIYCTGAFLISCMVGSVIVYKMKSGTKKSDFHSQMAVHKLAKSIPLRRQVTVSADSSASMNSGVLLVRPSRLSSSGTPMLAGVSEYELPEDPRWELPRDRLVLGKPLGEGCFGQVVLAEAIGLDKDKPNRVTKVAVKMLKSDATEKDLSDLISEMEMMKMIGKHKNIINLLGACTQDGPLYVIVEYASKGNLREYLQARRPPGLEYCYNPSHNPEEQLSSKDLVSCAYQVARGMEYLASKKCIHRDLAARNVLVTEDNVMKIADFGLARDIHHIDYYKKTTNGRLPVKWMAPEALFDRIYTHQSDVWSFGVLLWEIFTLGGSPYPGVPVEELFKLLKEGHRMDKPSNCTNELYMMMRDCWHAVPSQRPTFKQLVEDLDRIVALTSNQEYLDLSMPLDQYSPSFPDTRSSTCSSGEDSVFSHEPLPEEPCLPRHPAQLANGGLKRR
Chain of Casein kinase I isoform epsilon (P49674 whole entry, canonical isoform): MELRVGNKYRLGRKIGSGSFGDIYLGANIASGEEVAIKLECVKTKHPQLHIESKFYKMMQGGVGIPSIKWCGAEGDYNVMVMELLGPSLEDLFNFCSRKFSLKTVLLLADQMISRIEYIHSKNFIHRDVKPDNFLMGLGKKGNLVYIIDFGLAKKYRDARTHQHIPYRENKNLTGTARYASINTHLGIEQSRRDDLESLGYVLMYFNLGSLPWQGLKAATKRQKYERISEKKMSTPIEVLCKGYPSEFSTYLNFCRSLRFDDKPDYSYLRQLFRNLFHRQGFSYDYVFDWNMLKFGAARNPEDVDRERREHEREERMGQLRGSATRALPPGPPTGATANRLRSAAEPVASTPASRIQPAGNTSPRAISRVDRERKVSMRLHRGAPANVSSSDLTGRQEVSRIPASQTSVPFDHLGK
Chain of Mitogen-activated protein kinase 8 (Homo sapiens) (P45983 whole entry): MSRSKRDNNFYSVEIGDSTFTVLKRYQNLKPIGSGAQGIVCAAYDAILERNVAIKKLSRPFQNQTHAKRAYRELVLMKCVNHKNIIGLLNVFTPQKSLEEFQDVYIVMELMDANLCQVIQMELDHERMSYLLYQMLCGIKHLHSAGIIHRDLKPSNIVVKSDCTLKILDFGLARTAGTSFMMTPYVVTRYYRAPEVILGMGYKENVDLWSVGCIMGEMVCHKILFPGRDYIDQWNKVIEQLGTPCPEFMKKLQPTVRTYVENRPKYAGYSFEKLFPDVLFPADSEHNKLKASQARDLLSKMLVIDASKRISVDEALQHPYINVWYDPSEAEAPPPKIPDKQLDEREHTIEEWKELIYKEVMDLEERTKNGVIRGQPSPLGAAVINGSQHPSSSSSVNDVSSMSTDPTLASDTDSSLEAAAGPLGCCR
Chain of Ribosomal protein S6 kinase alpha-1 (Homo sapiens) (Q15418 whole entry): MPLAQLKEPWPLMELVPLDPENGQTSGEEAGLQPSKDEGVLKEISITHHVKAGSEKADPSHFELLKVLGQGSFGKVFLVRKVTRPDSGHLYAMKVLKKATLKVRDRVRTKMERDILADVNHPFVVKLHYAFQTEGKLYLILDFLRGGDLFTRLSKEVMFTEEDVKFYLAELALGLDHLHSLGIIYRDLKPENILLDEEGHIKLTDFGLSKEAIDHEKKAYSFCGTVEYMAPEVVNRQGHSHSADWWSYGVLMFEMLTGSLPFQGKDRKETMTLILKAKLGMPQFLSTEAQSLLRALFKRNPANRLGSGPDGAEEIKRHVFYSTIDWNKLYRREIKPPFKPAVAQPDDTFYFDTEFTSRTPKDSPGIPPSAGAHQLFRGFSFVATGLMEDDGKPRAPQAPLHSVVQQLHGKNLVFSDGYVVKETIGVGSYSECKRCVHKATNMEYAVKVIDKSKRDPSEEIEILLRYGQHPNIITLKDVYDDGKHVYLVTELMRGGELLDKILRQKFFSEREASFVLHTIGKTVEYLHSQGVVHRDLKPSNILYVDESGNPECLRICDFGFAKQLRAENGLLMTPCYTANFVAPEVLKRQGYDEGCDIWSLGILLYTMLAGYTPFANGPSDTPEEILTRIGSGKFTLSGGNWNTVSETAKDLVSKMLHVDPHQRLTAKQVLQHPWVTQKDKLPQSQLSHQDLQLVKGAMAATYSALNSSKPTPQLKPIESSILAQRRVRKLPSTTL
Chain of Tyrosine-protein kinase CSK (Homo sapiens) (P41240 2-450 limits assumed): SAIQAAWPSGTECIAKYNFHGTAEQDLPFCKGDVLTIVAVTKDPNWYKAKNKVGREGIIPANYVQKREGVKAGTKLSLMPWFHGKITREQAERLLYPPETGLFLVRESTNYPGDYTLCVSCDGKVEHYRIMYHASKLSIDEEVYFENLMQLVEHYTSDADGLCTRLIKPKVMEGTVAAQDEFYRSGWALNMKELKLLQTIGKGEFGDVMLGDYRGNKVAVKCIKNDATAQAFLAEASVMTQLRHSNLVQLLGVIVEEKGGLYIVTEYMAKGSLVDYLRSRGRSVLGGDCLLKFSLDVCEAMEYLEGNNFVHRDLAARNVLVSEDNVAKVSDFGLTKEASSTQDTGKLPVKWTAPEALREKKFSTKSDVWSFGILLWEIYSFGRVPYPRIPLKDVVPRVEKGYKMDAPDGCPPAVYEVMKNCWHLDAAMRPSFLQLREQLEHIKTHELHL
Chain of Tyrosine-protein kinase Lck (Homo sapiens) (P06239 2-509 limits assumed): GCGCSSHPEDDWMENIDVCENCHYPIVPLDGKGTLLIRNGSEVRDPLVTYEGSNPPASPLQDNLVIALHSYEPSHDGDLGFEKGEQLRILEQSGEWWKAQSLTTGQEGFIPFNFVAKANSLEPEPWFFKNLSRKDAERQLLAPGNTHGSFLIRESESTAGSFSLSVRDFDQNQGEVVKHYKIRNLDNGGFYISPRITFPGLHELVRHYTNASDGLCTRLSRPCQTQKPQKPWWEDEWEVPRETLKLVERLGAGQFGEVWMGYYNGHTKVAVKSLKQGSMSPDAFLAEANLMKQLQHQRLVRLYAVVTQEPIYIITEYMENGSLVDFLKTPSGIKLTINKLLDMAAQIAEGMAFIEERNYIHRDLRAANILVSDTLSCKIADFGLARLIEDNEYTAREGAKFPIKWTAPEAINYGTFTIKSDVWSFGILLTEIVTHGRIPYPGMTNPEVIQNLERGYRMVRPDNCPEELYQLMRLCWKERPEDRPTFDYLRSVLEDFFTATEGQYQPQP

Row | Activity [1] [%] | Activity [2] [%] | Activity [3] [%] | Activity [4] [%] | Activity [5] [%] | Activity [6] [%] | Activity [7] [%] | Activity [8] [%] | Activity [9] [%] | Activity [10] [%] | Activity [11] [%] | Activity [12] [%] | Activity [13] [%] | IC50 [14] [µM] | Activity [15] [%] | SMILES
1 | 100 | 79 | 106 | 110 | 96 | 42 | 60 | 91 | – | – | – | – | – | – | – | CC(C)c1onc(-c2ccc(F)cc2)c1-c1ccncc1
2 | 89 | 83 | 107 | 35 | 89 | 64 | 89 | 102 | – | – | – | – | – | – | – | CC(C)c1noc(-c2ccc(F)cc2)c1-c1ccncc1
3 | – | – | – | – | – | – | – | – | 81 | 90 | 81 | 50 | 115 | 0.073 | 87 | COc1ccc(/C=C/C(=O)Nc2cc(-c3[nH]c(SC)nc3-c3ccc(F)cc3)ccn2)c(OC)c1
4 | – | – | – | – | – | – | – | – | 79 | 53 | 101 | 50 | 122 | 0.447 | 107 | COc1ccc(/C=C/C(=O)Nc2cc(-c3[nH]c([S+](C)[O-])nc3-c3ccc(F)cc3)ccn2)c(OC)c1 (stereo not given)
